Drawing on ChEMBL document CHEMBL4732136, “Synthesis, Tumor Specificity, and Photosensitizing Efficacy of Erlotinib-Conjugated Chlorins and Bacteriochlorins: Identification of a Highly Effective Candidate for Photodynamic Therapy of Cancer” (J Med Chem, 2021), this text covers IC50 and Drug uptake for 19 compounds.

One data set concerns UMUC3. Put plainly: Photosensitizing activity in human UMUC3 cells assessed as reduction in cell viability pretreated with compound for 24 hrs followed by light irradiation at 1 J/cm2 and measured after 48 hrs by MTT assay. It counts as functional, cell-based. The conditions noted are these: UMUC3, light or radiation study. A digest of the protocol: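 Cells plated 0.01x10⁶ to 0.05x10⁶ cells/ml and allowed to adhere 24 h before photosensitizer was added, top dose 1600 nM with 2-fold serial dilutions. Plates received no light (0 J/cm²) or 1 J/cm² at 565 mW, 15 cm spot. After 48 h, MTT added for 3 h, formazan solubilized in DMSO and read at 570 nm; IC₅₀ fitted from dose-response.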

A further data set concerns FaDu. In words: Photosensitizing activity in human FaDu cells assessed as reduction in cell viability pretreated with compound for 24 hrs followed by light irradiation at 1 J/cm2 and measured after 48 hrs by MTT assay. The conditions noted are these: light or radiation study. It counts as functional, cell-based. The procedure, abridged:
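Cells seeded at 0.01–0.05 x 10⁶ cells/ml; PS added 24 h after plating, top dose 1600 nM with 2-fold serial dilutions. Plates given 0 or 1 J/cm² light. MTT added 48 h later, formazan dissolved in DMSO, absorbance at 570 nm; IC50 from curve fitting.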

A short description of data set [1]: Drug uptake in human CFSE-stained HN-121 cells assessed as increase in drug retention at 1.6 uM in medium with 10% FBS followed by 48 hrs chase period by inverted fluorescence microscopic analysis. In kind it is ADME, cell-based. The conditions noted are these: hn-121, 48 h.
Data set [2] in a line: Drug uptake in human FaDu clone 49 cells assessed as increase in drug retention at 1.6 uM in RPMI medium with 10% FBS followed by 48 hrs chase period by inverted fluorescence microscopic analysis.
A short description of data set [3]: Drug uptake in human HNT1 cells at 3.2 uM incubated for 30 mins in serum free medium followed by […] in compound-free medium by inverted fluorescence microscopic analysis. The note with it: hnt1, 0.5 h. In kind it is ADME, cell-based. A digest of the protocol: (§1)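 Confluent HNT1 cultures (passage 116) given 3.2 μM PS for 30 min in serum-free medium, then 5 h in serum-containing medium with PS, then 15 h chase in serum medium without PS. Fluorescence recorded at 100X with varied camera exposures and quantified digitally; pixel signal normalized to time and cell number.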

A short description of data set [4]: Drug uptake in human HNT1 cells at 3.2 uM incubated for 30 mins in DMEM media with 10% FBS followed by […] in compound-free medium by inverted fluorescence microscopic analysis. It counts as ADME, cell-based. The conditions noted are these: hnt1, 0.5 h, in the assay text read “in serum-free medium” for “in DMEM media with 10% FBS”. A digest of the protocol:
as §1

Data set [5] is described as follows: Drug uptake in tumor of SCID mouse xenografted with human UMUC3 cells at 0.47 micromol/kg, iv pretreated with compound followed by light irradiation at a dose of 135 J/cm2 and 75 mW/cm2 measured after 2 to 24 hrs by IVIS analysis. In kind it is ADME, organism-based, Neoplasm. The note with it: in vivo, time 2-24 hrs, dose 0.47 µmol/kg. A digest of the protocol: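 Female SCID mice with UMUC3 flank/shoulder tumors, 3 per group. PS in 1% Tween80/5% dextrose given iv at 0.47, 0.25 or 0.125 μmol/kg. Whole-body fluorescence imaging by IVIS at several times after injection; average radiant efficiency measured in tumor, liver and skin.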

The nature of data set [6]: Drug uptake in human HN-143 cells assessed as increase in drug retention retention at 3 uM in medium with 10% FBS incubated for 5 hrs followed by 40 hrs chase period by inverted fluorescence microscopic analysis. It counts as ADME, cell-based. The conditions noted are these: hn-143, 5 h. The procedure, abridged:
(§2)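 Five-day co-cultures of HN-143 tumor epithelial cells and HN-166 tumor fibroblasts, both primary head & neck tumor cultures grown on collagen-1 under selective media. PS in 10% FBS medium for 5 h, then 40 h chase without PS. Phase-contrast and fluorescence images taken at 100X with 500 ms exposure; signal normalized to recording time and cell number.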

Data set [7] is described as follows: Drug uptake in human HN-166 cells assessed as increase in drug retention retention at 3 uM in medium with 10% FBS incubated for 5 hrs followed by 40 hrs chase period by inverted fluorescence microscopic analysis. In kind it is ADME, cell-based. The conditions noted are these: hn-166, 5 h. The procedure, abridged:
as §2

Take `C=Cc1c(C)c2cc3nc(c(CC(=O)NCc4cccc(C#Cc5cccc(Nc6ncnc7cc(OCCOC)c(OCCOC)cc67)c5)c4)c4[nH]c(cc5nc(cc1[nH]2)C(C)=C5CC)c(C)c4C(=O)OC)[C@@H](CCC(=O)OC)[C@@H]3C`: the results for the IC50 in the data set on UMUC3 and with FaDu were 45 nM and 166 nM, respectively.

With `C=Cc1c(C)/c2[nH]/c1=C\C1=NC(=C\C3=C(C)C4C(=O)N(Cc5cccc(C#Cc6cccc(Nc7ncnc8cc(OCCOC)c(OCCOC)cc78)c6)c5)C(=O)/C(=C5N=C(\C=2)[C@@H](C)[C@@H]/5CCC(=O)OC)C4N3)/C(CC)=C1C` (some centres not stated), the Drug uptake result in [1] and in [2] was “Not Active” each time.

For the compound `CCC1=C(C)c2cc3[nH]c(cc4nc(c5c6[nH]c(cc1n2)c(C)c6C(=O)C5)[C@@H](CCC(=O)O)[C@@H]4C)c(C)c3C(C)OCc1ccc(C#Cc2cccc(Nc3ncnc4cc(OCCOC)c(OCCOC)cc34)c2)cc1` (some centres not stated), the Drug uptake result in [1] and in [2] was “Active” throughout. In addition, the concentration for half-maximal inhibition (IC50) with UMUC3 is 34.4 nM; with FaDu, 59.6 nM.

For the compound `C=Cc1c(C)c2cc3nc(c(CC(=O)OC)c4[nH]c(cc5nc(cc1[nH]2)C(C)=C5CC)c(C)c4C(=O)NCCNC(=O)COCC(=O)NCCCOCCOCCOCCCNC(=O)Cc1cccc(I)c1)[C@@H](CCC(=O)OC)[C@@H]3C`, the Drug uptake entry in data set [1] and in [2] was “Not Active” in each case. In addition, the figures for the IC50 in the data set with UMUC3 and in the data set on FaDu were 26.4 nM and 19.2 nM, respectively.

For `CCC1=C(C)c2cc3[nH]c(cc4nc(c5c6[nH]c(cc1n2)c(C)c6C(=O)C5)[C@@H](CCC(=O)O)[C@@H]4C)c(C)c3C(C)OCc1cccc(C#Cc2cccc(Nc3ncnc4cc(OCCOC)c(OCCOC)cc34)c2)c1` (some centres not stated), the results for the Drug uptake result in data set [3], in data set [4] and in data set [5] were “Active”, “Active” and “Not Active”, respectively. Further, the half-inhibitory concentration (IC50) in the data set with UMUC3 amounted to 54.8 nM; in the data set on FaDu, 31.8 nM.

On to `CCC1c2cc3[nH]c4c(c5nc(cc6[nH]c(cc(n2)C1C)c(C(C)OCc1cccc(C#Cc2cccc(Nc7ncnc8cc(OCCOC)c(OCCOC)cc78)c2)c1)c6C)[C@@H](C)[C@@H]5CCC(=O)OC)CC(=O)c4c3C` (some centres not stated), for which the Drug uptake result in data set [1] and in [2] was “Not Active” in each case. In the data set with UMUC3, the IC50 came to 16.8 nM.

In the case of `CCCCCCOC(C)c1c(C)c2cc3nc(c(CC(=O)OC)c4[nH]c(cc5nc(cc1[nH]2)C(C)=C5CC)c(C)c4C(=O)NCc1cccc(I)c1)[C@@H](CCC(=O)OC)[C@@H]3C` (some centres not stated), the Drug uptake entry in data set [1] and in data set [2] was “Not Active” each time.

Turning to `CCC1c2cc3[nH]c4c(c5nc(cc6[nH]c(cc(n2)C1C)c(C(C)OCc1cccc(C#Cc2cccc(Nc7ncnc8cc(OCCOC)c(OCCOC)cc78)c2)c1)c6C)[C@@H](C)[C@@H]5CCC(=O)O)CC(=O)c4c3C` (some centres not stated), the Drug uptake entry in data set [1] and in data set [2] was “Not Active” throughout. In addition, the IC50 in the data set on UMUC3 turned out to be 8.9 nM.

As for `CCCCCCOC(C)c1c(C)c2cc3nc(c4c5[nH]c(cc6nc(cc1[nH]2)C(C)=C6CC)c(C)c5C(=O)C4)[C@@H](CCC(=O)NC(CCC(=O)NCc1cccc(C#Cc2cccc(Nc4ncnc5cc(OCCOC)c(OCCOC)cc45)c2)c1)(CCC(=O)NCc1cccc(C#Cc2cccc(Nc4ncnc5cc(OCCOC)c(OCCOC)cc45)c2)c1)CCC(=O)NCc1cccc(C#Cc2cccc(Nc4ncnc5cc(OCCOC)c(OCCOC)cc45)c2)c1)[C@@H]3C` (some centres not stated), the Drug uptake result in [1] and in [2] was “Not Active” in each case.

Consider `CCCCCCOC(C)c1c(C)c2cc3nc(c(CC(=O)OC)c4[nH]c(cc5nc(cc1[nH]2)C(C)=C5CC)c(C)c4C(=O)NCc1cccc(C#Cc2cccc(Nc4ncnc5cc(OCCOC)c(OCCOC)cc45)c2)c1)[C@@H](CCC(=O)OC)[C@@H]3C` (some centres not stated), for which the Drug uptake result is “Not Active” in [1], “Active” in [6], “Active” in [7] and “Not Active” in data set [2]. Moreover, the concentration for half-maximal inhibition (IC50) with UMUC3 was 3.5 nM.

For the compound `CCC1=C(C)c2cc3[nH]c(c(C)c3CC)c(-c3ccc(C(=O)NCc4ccc(I)cc4)cc3)c3nc(c4c5[nH]c(cc1n2)c(C)c5C(=O)C4)[C@@H](CCC(=O)OC)[C@@H]3C`, the Drug uptake result in [1] and in [2] was “Not Active” each time. The 50% inhibitory concentration (IC50) in the data set with UMUC3 is 196 nM; in the data set on FaDu, 1250 nM.

As to `C=Cc1c(C)c2cc3nc(c(CC(=O)OC)c4[nH]c(cc5nc(cc1[nH]2)C(C)=C5CC)c(C)c4C(=O)NCc1cccc(C#Cc2cccc(Nc4ncnc5cc(OCCOC)c(OCCOC)cc45)c2)c1)[C@@H](CCC(=O)OC)[C@@H]3C`, the figures for the half-inhibitory concentration (IC50) in the data set on UMUC3 and in the data set on FaDu were 39.6 nM and 33.4 nM, respectively.

Take `CCC1=C(C)c2cc3[nH]c(c(C)c3CC)c(-c3ccc(C(=O)NCc4ccc(C#Cc5cccc(Nc6ncnc7cc(OCCOC)c(OCCOC)cc67)c5)cc4)cc3)c3nc(c4c5[nH]c(cc1n2)c(C)c5C(=O)C4)[C@@H](CCC(=O)OC)[C@@H]3C`: the Drug uptake result in [1] and in data set [2] was “Not Active” throughout. In addition, in the data set on FaDu, the IC50 is over 10000 nM.

Turning to `C=Cc1c(C)c2cc3nc(c(CC(=O)OC)c4[nH]c(cc5nc(cc1[nH]2)C(C)=C5CC)c(C)c4C(=O)NCc1cccc(I)c1)[C@@H](CCC(=O)OC)[C@@H]3C`, the IC50 in the data set on UMUC3 was 28.2 nM; in the data set with FaDu it was 13.8 nM.

As for `CCCCCCOC(C)c1c(C)c2cc3nc(c(CC(=O)OC)c4[nH]c(cc5nc(cc1[nH]2)C(C)=C5CC)c(C)c4C(=O)NCCCOCCOCCOCCCNC(=O)Cc1cccc(C#Cc2cccc(Nc4ncnc5cc(OCCOC)c(OCCOC)cc45)c2)c1)[C@@H](CCC(=O)OC)[C@@H]3C` (some centres not stated), the Drug uptake result in data set [1], in data set [6], in data set [7] and in [2] was “Active” throughout. Moreover, the values for the 50% inhibitory concentration (IC50) in the data set with UMUC3 and in the data set on FaDu were 7.5 nM and 21.4 nM, respectively.

With `CCCCCCOC(C)c1c(C)c2cc3nc(c4c5[nH]c(cc6nc(cc1[nH]2)C(C)=C6CC)c(C)c5C(=O)C4)[C@@H](CCC(=O)NCc1cccc(I)c1)[C@@H]3C` (some centres not stated), the IC50 in the data set on UMUC3 came to 187 nM; in the data set on FaDu, 520 nM.

As to `CCCCCCOC(C)c1c(C)c2cc3nc(c(CC(=O)OC)c4[nH]c(cc5nc(cc1[nH]2)C(C)=C5CC)c(C)c4C(=O)NCCCOCCOCCOCCCNC(=O)Cc1cccc(I)c1)[C@@H](CCC(=O)OC)[C@@H]3C` (some centres not stated), the half-maximal inhibitory concentration (IC50) with UMUC3 is 6.8 nM; in the data set with FaDu it was 15.4 nM.

For `CCCCCCOC(C)c1c(C)c2cc3nc(c4c5[nH]c(cc6nc(cc1[nH]2)C(C)=C6CC)c(C)c5C(=O)C4)[C@@H](CCC(=O)NCc1cccc(C#Cc2cccc(Nc4ncnc5cc(OCCOC)c(OCCOC)cc45)c2)c1)[C@@H]3C` (some centres not stated), the Drug uptake result in [1], in data set [6], in data set [7] and in [2] was “Active” each time. Moreover, in the data set on UMUC3, the IC50 came to 43.4 nM.

Regarding `C=Cc1c(C)c2cc3nc(c(CC(=O)OC)c4[nH]c(cc5nc(cc1[nH]2)C(C)=C5CC)c(C)c4C(=O)NCCNC(=O)COCC(=O)NCCCOCCOCCOCCCNC(=O)Cc1cccc(C#Cc2cccc(Nc4ncnc5cc(OCCOC)c(OCCOC)cc45)c2)c1)[C@@H](CCC(=O)OC)[C@@H]3C`, the Drug uptake result in [1] and in data set [2] was “Not Active” each time. Also, the half-maximal inhibitory concentration (IC50) in the data set on UMUC3 stood at 59.2 nM; in the data set with FaDu it was 88.6 nM.
